Measurements from ChEMBL document CHEMBL1146343, “Synthesis and activity of Combretastatin A-4 analogues: 1,2,3-thiadiazoles as potent antitumor agents” (Bioorg Med Chem Lett, 2007).
pIC50: −log10 of the molar value. Calls of active or inactive are those of the source. The calls are words filed in the database; no cut-off is given here.

Experiments:
HCT-116 = assay: Antiproliferative activity against human HCT116 cells; assay type: functional, cell-based
Method in brief: (§1)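 Antiproliferative testing against human HL-60 myeloid leukemia, HCT-116 colon adenocarcinoma and HMEC-1 microvascular endothelial cells; each experiment run independently at least three times, values given with SD.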

HL-60 = assay: Antiproliferative activity against human HL60 cells; assay type: functional, cell-based; method in brief: as §1
[1] = Antiproliferative activity against human HMEC1 cells; assay type: cell-based; details: HMEC-1; method in brief: as §1
[2] = Cell cycle arrest in HMEC1 cells assessed as accumulation at G2/M phase at 50 nM after 24 hrs by flow cytometry assay relative to control; assay type: functional, cell-based; details: Homo sapiens, HMEC-1
Method in brief: (§2)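 HMEC-1 cells treated 24 h at 6.25–100 nM, then cell cycle distribution (G1, G2/M, S percentages) determined by flow cytometry using standard propidium iodide staining; untreated cells as control.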

[3] = Cell cycle arrest in HMEC1 cells assessed as accumulation at S phase at 25 nM after 24 hrs by flow cytometry assay relative to control; assay type: functional, cell-based; details: Homo sapiens, HMEC-1; method in brief: as §2
[4] = Cell cycle arrest in HMEC1 cells assessed as accumulation at G2/M phase at 12.5 nM after 24 hrs by flow cytometry assay relative to control; assay type: functional, cell-based; details: Homo sapiens, HMEC-1; method in brief: as §2
[5] = Cell cycle arrest in HMEC1 cells assessed as accumulation at G1 phase at 6.25 nM after 24 hrs by flow cytometry assay relative to control; assay type: functional, cell-based; details: Homo sapiens, HMEC-1; method in brief: as §2
[6] = Cell cycle arrest in HMEC1 cells assessed as accumulation at G1 phase at 12.5 nM after 24 hrs by flow cytometry assay relative to control; assay type: functional, cell-based; details: Homo sapiens, HMEC-1; method in brief: as §2
[7] = Cell cycle arrest in HMEC1 cells assessed as accumulation at S phase at 100 nM after 24 hrs by flow cytometry assay relative to control; assay type: functional, cell-based; details: Homo sapiens, HMEC-1; method in brief: as §2
[8] = Cell cycle arrest in HMEC1 cells assessed as accumulation at S phase at 6.25 nM after 24 hrs by flow cytometry assay relative to control; assay type: functional, cell-based; details: Homo sapiens, HMEC-1; method in brief: as §2
[9] = Cell cycle arrest in HMEC1 cells assessed as accumulation at G2/M phase at 6.25 nM after 24 hrs by flow cytometry assay relative to control; assay type: functional, cell-based; details: Homo sapiens, HMEC-1; method in brief: as §2
Tubulin = assay: Inhibition of tubulin polymerization; assay type: protein-complex assay, Homo sapiens
[10] = Cell cycle arrest in HMEC1 cells assessed as accumulation at G1 phase at 50 nM after 24 hrs by flow cytometry assay relative to control; assay type: functional, cell-based; details: Homo sapiens, HMEC-1; method in brief: as §2
[11] = Cell cycle arrest in HMEC1 cells assessed as accumulation at G1 phase at 100 nM after 24 hrs by flow cytometry assay relative to contro; assay type: functional, cell-based; details: Homo sapiens, HMEC-1; method in brief: as §2
[12] = Cell cycle arrest in HMEC1 cells assessed as accumulation at G1 phase at 25 nM after 24 hrs by flow cytometry assay relative to control; assay type: functional, cell-based; details: Homo sapiens, HMEC-1; method in brief: as §2
[13] = Cell cycle arrest in HMEC1 cells assessed as accumulation at S phase at 12.5 nM after 24 hrs by flow cytometry assay relative to control; assay type: functional, cell-based; details: Homo sapiens, HMEC-1; method in brief: as §2
[14] = Cell cycle arrest in HMEC1 cells assessed as accumulation at G2/M phase at 100 nM after 24 hrs by flow cytometry assay relative to control; assay type: functional, cell-based; details: Homo sapiens, HMEC-1; method in brief: as §2
[15] = Cell cycle arrest in HMEC1 cells assessed as accumulation at G2/M phase at 25 nM after 24 hrs by flow cytometry assay relative to control; assay type: functional, cell-based; details: Homo sapiens, HMEC-1; method in brief: as §2
[16] = Cell cycle arrest in HMEC1 cells assessed as accumulation at S phase at 50 nM after 24 hrs by flow cytometry assay relative to control; assay type: functional, cell-based; details: Homo sapiens, HMEC-1; method in brief: as §2
HMEC-1 [17] = assay: Disruption of cytoskeleton in HMEC1 cells at 1 uM after 30 mins; assay type: functional, cell-based; details: Homo sapiens
Method in brief: (§3)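 HMEC-1 cells grown on slides, exposed 30 min at 1 μM, fixed in 3% formaldehyde, permeabilized with 0.1% Triton X-100, stained with primary antibody then Alexa488 secondary; nuclei counterstained with DAPI in mounting medium; imaged by confocal microscopy.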

CCRF S-180 [18] = assay: Antitumor activity in mouse implanted with S180 cells at 100 mg/kg, ip after 7 days; assay type: functional; details: CCRF S-180, ip, 168 h, route intraperitoneal
Method in brief: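 Mice bearing transplanted S180 sarcoma dosed i.p. daily for 4–7 days (10 per group, saline control group of 20); animals then euthanized, tumors excised and weighed; inhibition rate from tumor weight versus saline controls; significance p < 0.01.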

Mus musculus [19] = assay: Effect on body weight in mouse implanted with S180 cells at 100 mg/kg, ip after 7 days; assay type: functional, CCRF S-180; details: route intraperitoneal
Method in brief: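 S180 sarcoma-bearing mice given daily i.p. doses for 4–7 days, 10 mice per group with saline controls; body weight recorded at start and end, surviving mice counted at end of treatment.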

HMEC-1 [20] = assay: Effect on alteration in morphology of HMEC1 cells at 1 uM after 30 mins; assay type: functional, cell-based; details: Homo sapiens; method in brief: as §3
Mus musculus [21] = assay: Toxicity in mouse implanted with S180 cells at 50 mg/kg, ip after 2 days; assay type: organism-based, CCRF S-180; parameters: dose 50 mg/kg, route intraperitoneal; details: in vivo, 48 h
Method in brief: (§4)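 Mouse S180 sarcoma transplant model; drug given i.p. daily, with an NS-treated control group (n = 20) and 10 mice per treated group. At the end, animals were euthanized and tumors excised and weighed. Inhibition rate is relative to the control. Body weight and surviving mouse numbers were recorded at the start and end. Significance was set at p < 0.01.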

Mus musculus [22] = assay: Effect on body weight in mouse implanted with S180 cells at 50 mg/kg, ip after 2 days; assay type: functional, CCRF S-180; details: route intraperitoneal; method in brief: as §4
CCRF S-180 [23] = assay: Antitumor activity in mouse implanted with S180 cells at 50 mg/kg, ip after 2 days; assay type: functional; details: CCRF S-180, ip, 48 h, route intraperitoneal; method in brief: as §4

SMILES	pIC50 (HCT-116)	pIC50 (HL-60)	pIC50 [1]	pIC50 (Tubulin)	further results
COc1cc(-c2nnsc2-c2ccc([N+](=O)[O-])cc2)cc(OC)c1OC	< 6.00	< 6.00	< 6.00	–	–
COc1ccc(-c2snnc2-c2cc(OC)c(OC)c(OC)c2)cc1OC	7.29	7.22	7.12	6.14	Activity [2]: 61%; Activity [3]: 29%; Activity [4]: 25%; Activity [5]: 36%; Activity [6]: 35%; Activity [7]: 21%; Activity [8]: 40%; Activity [9]: 24%; Activity [10]: 12%; Activity [11]: 1%; Activity [12]: 38%; Activity [13]: 40%; Activity [14]: 78%; Activity [15]: 33%; Activity [16]: 27%
COc1ccc(-c2nnsc2-c2cc(OC)c(OC)c(OC)c2)cc1	6.21	6.27	< 6.00	–	–
COc1ccc(-c2nnsc2-c2cc(OC)c(OC)c(OC)c2)cc1O	7.15	7.39	7.39	6.07	–
COc1ccc(-c2nnsc2-c2cc(OC)c(OC)c(OC)c2)cc1OC	< 6.00	< 6.00	< 6.00	–	–
COc1cc(-c2nnsc2-c2ccc(F)cc2)cc(OC)c1OC	< 6.00	–	< 6.00	–	–
COc1ccc(-c2nnsc2-c2cc(OC)c(OC)c(OC)c2)cc1[N+](=O)[O-]	< 6.00	< 6.00	< 6.00	–	–
COc1ccc(-c2nnsc2-c2cc(OC)c(OC)c(OC)c2)cc1N	< 6.00	< 6.00	< 6.00	–	–
COc1ccc(-c2snnc2-c2cc(OC)c(OC)c(OC)c2)cc1[N+](=O)[O-]	7.52	7.87	7.58	5.67	Activity (HMEC-1 [17]): Active; inhibition in vivo at 100 mg/kg (CCRF S-180 [18]): 64.2%; Activity (Mus musculus [19]): 21.8 g; Activity (HMEC-1 [20]): Active
O=c1[nH]cc(F)c(=O)[nH]1 [FLUOROURACIL]	–	–	–	–	Activity (Mus musculus [21]): Non-toxic; Activity (Mus musculus [22]): 23 g; inhibition in vivo at 50 mg/kg (CCRF S-180 [23]): 80.4%
